In PubChem BioAssay:
Results filed as inconclusive are left out.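 The calls were made as follows, unless noted: active = viability increase at or above a cutoff of the median across tested compounds plus 3 SD (cut at about 8.5% in these data, passing the limit was not always enough); inconclusive = some gains above the cutoff, reason not given; inactive = the rest.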

Legend:
[1] = S. cerevisiae growth inhibition in permissive medium (OD615), pilot counter-assay for S. cerevisiae lifespan shortening project, permissive growth control (AID 705;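 active = growth inhibition above 25% in both replicates, a cutoff set 3 SD above the mean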); details: OD615, 24 h, at 10 µM, hits give high values
Outline: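 System – S. cerevisiae with engineered DeaD lifespan system · Buffer or medium – SC raffinose/galactose permissive medium · Schedule – cells pre-grown 4 h, then 24 h compound exposure, 30 °C humidified · Technique – culture turbidity as optical density at 615 nm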

[2] = S. cerevisiae growth inhibition in restrictive medium, OD615, pilot screen, restrictive growth control, yeast lifespan reduction project (AID 706;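 active = growth inhibition above a set limit, 3 SD over mean compound inhibition, in both replicates, cut at about 43% in these data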;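 also: modified DeaD lifespan yeast strain shifted to restrictive glucose medium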); details: OD615, 48 h, at 10 µM, hits give high values
Outline: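 Material: engineered S. cerevisiae DeaD strain / Medium: glucose-based CSMM-D restrictive medium / Compound: single dose of 10 µM compound final, 0.25% DMSO / Timing: 4 h pre-incubation, 48 h exposure at 30 °C / Technique: OD615 absorbance reading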

[3] = doxorubicin toxicity protection in MRP-1 cells – H69AR cells, CellTiter-Glo, duplicate, MRP-1 activator project, pilot screen (AID 807); details: H69AR viability with doxorubicin, CellTiter-Glo luminescence; at 10 µM; hits give high values;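 also: compound pretreatment 18-22 h then 72 h combined with doxorubicin; 0% = doxorubicin alone and 100% = vehicle without doxorubicin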
[4] = viability of HCT116 without oncogenic beta-catenin – human colon tumor cells, pilot screen (AID 823;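 active = cell viability at or below a set limit in both duplicate runs, the limit being the all-compound median minus 4 SD, cut at about 23% in these data, passing the limit was not always enough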;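 also: 0% = wells killed by 20 µM Hyamine and 100% = untreated DMSO cell wells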); details: HCT116 beta-catenin knockout viability, CellTiter-Glo, 60 h; at 10 µM; hits give low values
[5] = viability of PTEN-null HCT116 cells – cell-based, HCT116 clonal line, CellTiter-Glo, pilot screen (AID 824;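 active = viability at or below 27.92% in each of two runs, the all-compound median minus 4 SD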;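 also: 0% = 20 µM Hyamine control and 100% = vehicle cell control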); details: HCT116 PTEN-deleted viability, 60 h, at 10 µM, hits give low values
[6] = RAM pathway blockade in budding yeast – dse1pr::URA3 reporter, 5-FOA selection, pilot screen (AID 869;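 active = inhibition over a set limit, the all-compound mean plus 3 SD, in both replicate runs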;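 also: 0% = DMSO wells with no growth and 100% = 10 µM 1-NA-PP1 with full growth; RAM network block rescues cells from 5-FOA so hits raise OD615 growth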); details: S. cerevisiae dse1pr::URA3 5-FOA growth, OD615, 2 d; at 10 µM; hits give high values; strain carries analog-sensitive mutant Cbk1 kinase
[7] = RAM signaling pathway blockade in yeast – S. cerevisiae, Pdr1DBD-CYC8 efflux-inhibited sensitized strain, primary screen (AID 1298;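 active = RAM network inhibition above 8.4% in each of two replicates, 3 SD over the compound average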;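 also: 0% = DMSO untreated cells without growth and 100% = 10 µM 1-NA-PP1 full growth; higher means more yeast growth rescued from 5-FOA killing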); details: S. cerevisiae cbk1-as DSE1-URA3 strain, 5-FOA growth OD615, 2 d; at 50 µM; hits give high values

COc1cccc(-c2nc(C(N)=O)c3[nH]c(=O)n(-c4ccccc4)c3n2)c1OC
inactive: growth inhibition [1] -8.87% | growth inhibition [2] -8.02% | viability increase [3] -4.58% | viability [4] 99.4% | viability [5] 95.9% | inhibition [6] 3.04% | RAM network inhibition [7] -0.2%

O=C(c1cc(-c2cccc(O)c2)on1)N1CCOCC1
inactive: growth inhibition [1] 1.27% | growth inhibition [2] 7.52% | viability increase [3] 0.64% | viability [4] 107% | viability [5] 98.4% | inhibition [6] 2.15% | RAM network inhibition [7] 2.22%

COc1ccccc1N(CC(=O)N1CCCCCC1)S(C)(=O)=O
inactive: growth inhibition [1] -11.6% | growth inhibition [2] -10.7% | viability increase [3] -1.57% | viability [4] 89.1% | viability [5] 92.5% | inhibition [6] 0.495% | RAM network inhibition [7] 2.63%

COc1ccc(C(=O)Nc2ccc(S(=O)(=O)N3CCCCC3C)cc2)c(OC)c1OC (configuration not stated)
inactive: growth inhibition [1] -3.56% | growth inhibition [2] -3.8% | viability increase [3] -0.18% | viability [4] 91.2% | viability [5] 96.1% | inhibition [6] 0.03% | RAM network inhibition [7] 1.24%

CCn1cc(C(=O)OCC(=O)Nc2c(C)n(C)n(-c3ccccc3)c2=O)c(=O)c2ccc(C)nc21
inactive: growth inhibition [1] -11.8% | growth inhibition [2] -0.91% | viability increase [3] -0.65% | viability [4] 97.6% | viability [5] 95% | inhibition [6] 0.195% | RAM network inhibition [7] 0.21%

CCOC(=O)c1c(CN(CC)CC)oc2cc(Br)c(O)cc12
inactive: growth inhibition [1] -0.115% | growth inhibition [2] 0.915% | viability increase [3] -3.81% | viability [4] 78.2% | viability [5] 81.6% | inhibition [6] -0.04% | RAM network inhibition [7] 3.43%

Cc1ccc(-n2ncc3c(N4CCC5(CC4)OCCO5)ncnc32)c(C)c1
inactive: growth inhibition [1] 1.21% | growth inhibition [2] 6.06% | viability increase [3] -7.95% | viability [4] 80.3% | viability [5] 83.8% | inhibition [6] 0.765% | RAM network inhibition [7] -1.04%

O=C(CCCC1=NS(=O)(=O)c2ccccc2N1)N1CCN(c2ccc(Cl)cc2)CC1
inactive: growth inhibition [1] -17.7% | growth inhibition [2] -0.86% | viability increase [3] -0.04% | viability [4] 91.7% | viability [5] 78.3% | inhibition [6] 0.37% | RAM network inhibition [7] 0.9%

COc1cc(CN2CCN(CCOCCO)CC2)cc(OC)c1OC
inactive: growth inhibition [1] -9.5% | growth inhibition [2] -8.52% | viability increase [3] 0.51% | viability [4] 94.5% | viability [5] 96.8% | inhibition [6] 1.11% | RAM network inhibition [7] 4.96%

Cc1cc(-n2c(SCCC#N)nnc2-c2cccnc2)ccc1Cl
inactive: growth inhibition [1] -12.4% | growth inhibition [2] -22.3% | viability increase [3] -2.79% | viability [4] 98.7% | viability [5] 94.5% | inhibition [6] 3.32% | RAM network inhibition [7] 5.99%

CCOC(=O)Cc1csc(NC(=O)CN(C)S(=O)(=O)c2cccc3cccnc23)n1
inactive: growth inhibition [1] -11.1% | growth inhibition [2] -7.54% | viability increase [3] -4.61% | viability [4] 93.5% | viability [5] 81.7% | inhibition [6] 1.14% | RAM network inhibition [7] 4.44%

CC12CCC(C(=O)NCc3ccco3)(OC1=O)C2(C)C (configuration not stated)
inactive: growth inhibition [1] -9.57% | growth inhibition [2] -9.65% | viability increase [3] -2.96% | viability [4] 98.3% | viability [5] 93.2% | inhibition [6] 1.42% | RAM network inhibition [7] -0.27%

CCOC(=O)Cn1c(=O)oc2cc(S(=O)(=O)N3CCc4ccccc43)ccc21
inactive: growth inhibition [1] -6.21% | growth inhibition [2] 1.04% | viability increase [3] -1.01% | viability [4] 91.8% | viability [5] 93.8% | inhibition [6] -0.605% | RAM network inhibition [7] 2.93%

COc1ccc(OC)c2sc(NC(=O)C(C)C)nc12
inactive: growth inhibition [1] -15.2% | growth inhibition [2] -18% | viability increase [3] -1.14% | viability [4] 105% | viability [5] 92% | inhibition [6] 1.31% | RAM network inhibition [7] 9.63%

COc1cc(C(c2sc3nc(C)nn3c2O)N2CCc3ccccc3C2)cc(OC)c1OC (configuration not stated)
inactive: growth inhibition [1] 3.55% | growth inhibition [2] -1.53% | viability increase [3] -1.3% | viability [4] 110% | viability [5] 96.1% | inhibition [6] 1.23% | RAM network inhibition [7] 2.85%

Cc1ccccc1-n1c(SC/C(O)=C(\C#N)c2nc3ccccc3[nH]2)nnc1-c1ccncc1
inactive: growth inhibition [1] 2.37% | growth inhibition [2] 19.1% | viability increase [3] -3.4% | viability [4] 93.5% | viability [5] 81.7% | inhibition [6] 2.92% | RAM network inhibition [7] 2.28%
